According to ChEMBL document CHEMBL1833814 (Bioorg Med Chem Lett, 2011):

Target: Fatty acid synthase (Homo sapiens, UniProt P49327)
Experiment: Inhibition of human FAS assessed as synthesis of long chain fatty acids from malonyl CoA after 60 mins by fluorescence assay
Procedure, shortened: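 FAS enzyme prepared from HeLa cells, in enzyme buffer (20 mM K phosphate, 1 mM EDTA, 1 mM DTT, 5% glycerol, pH 7.4). It was preincubated 60 min at 37 °C with compound (0.1% DMSO), 326 µM NADPH and 60 µM acetyl CoA in 100 mM K phosphate, 1 mM EDTA, 1 mM DTT, pH 7.0. The reaction was started with 200 µM malonyl CoA. NADPH consumption was read at 340 nm over 10 min, and the slope (Vmax) was taken.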

Fatty acid synthase, sequence (P49327 whole entry): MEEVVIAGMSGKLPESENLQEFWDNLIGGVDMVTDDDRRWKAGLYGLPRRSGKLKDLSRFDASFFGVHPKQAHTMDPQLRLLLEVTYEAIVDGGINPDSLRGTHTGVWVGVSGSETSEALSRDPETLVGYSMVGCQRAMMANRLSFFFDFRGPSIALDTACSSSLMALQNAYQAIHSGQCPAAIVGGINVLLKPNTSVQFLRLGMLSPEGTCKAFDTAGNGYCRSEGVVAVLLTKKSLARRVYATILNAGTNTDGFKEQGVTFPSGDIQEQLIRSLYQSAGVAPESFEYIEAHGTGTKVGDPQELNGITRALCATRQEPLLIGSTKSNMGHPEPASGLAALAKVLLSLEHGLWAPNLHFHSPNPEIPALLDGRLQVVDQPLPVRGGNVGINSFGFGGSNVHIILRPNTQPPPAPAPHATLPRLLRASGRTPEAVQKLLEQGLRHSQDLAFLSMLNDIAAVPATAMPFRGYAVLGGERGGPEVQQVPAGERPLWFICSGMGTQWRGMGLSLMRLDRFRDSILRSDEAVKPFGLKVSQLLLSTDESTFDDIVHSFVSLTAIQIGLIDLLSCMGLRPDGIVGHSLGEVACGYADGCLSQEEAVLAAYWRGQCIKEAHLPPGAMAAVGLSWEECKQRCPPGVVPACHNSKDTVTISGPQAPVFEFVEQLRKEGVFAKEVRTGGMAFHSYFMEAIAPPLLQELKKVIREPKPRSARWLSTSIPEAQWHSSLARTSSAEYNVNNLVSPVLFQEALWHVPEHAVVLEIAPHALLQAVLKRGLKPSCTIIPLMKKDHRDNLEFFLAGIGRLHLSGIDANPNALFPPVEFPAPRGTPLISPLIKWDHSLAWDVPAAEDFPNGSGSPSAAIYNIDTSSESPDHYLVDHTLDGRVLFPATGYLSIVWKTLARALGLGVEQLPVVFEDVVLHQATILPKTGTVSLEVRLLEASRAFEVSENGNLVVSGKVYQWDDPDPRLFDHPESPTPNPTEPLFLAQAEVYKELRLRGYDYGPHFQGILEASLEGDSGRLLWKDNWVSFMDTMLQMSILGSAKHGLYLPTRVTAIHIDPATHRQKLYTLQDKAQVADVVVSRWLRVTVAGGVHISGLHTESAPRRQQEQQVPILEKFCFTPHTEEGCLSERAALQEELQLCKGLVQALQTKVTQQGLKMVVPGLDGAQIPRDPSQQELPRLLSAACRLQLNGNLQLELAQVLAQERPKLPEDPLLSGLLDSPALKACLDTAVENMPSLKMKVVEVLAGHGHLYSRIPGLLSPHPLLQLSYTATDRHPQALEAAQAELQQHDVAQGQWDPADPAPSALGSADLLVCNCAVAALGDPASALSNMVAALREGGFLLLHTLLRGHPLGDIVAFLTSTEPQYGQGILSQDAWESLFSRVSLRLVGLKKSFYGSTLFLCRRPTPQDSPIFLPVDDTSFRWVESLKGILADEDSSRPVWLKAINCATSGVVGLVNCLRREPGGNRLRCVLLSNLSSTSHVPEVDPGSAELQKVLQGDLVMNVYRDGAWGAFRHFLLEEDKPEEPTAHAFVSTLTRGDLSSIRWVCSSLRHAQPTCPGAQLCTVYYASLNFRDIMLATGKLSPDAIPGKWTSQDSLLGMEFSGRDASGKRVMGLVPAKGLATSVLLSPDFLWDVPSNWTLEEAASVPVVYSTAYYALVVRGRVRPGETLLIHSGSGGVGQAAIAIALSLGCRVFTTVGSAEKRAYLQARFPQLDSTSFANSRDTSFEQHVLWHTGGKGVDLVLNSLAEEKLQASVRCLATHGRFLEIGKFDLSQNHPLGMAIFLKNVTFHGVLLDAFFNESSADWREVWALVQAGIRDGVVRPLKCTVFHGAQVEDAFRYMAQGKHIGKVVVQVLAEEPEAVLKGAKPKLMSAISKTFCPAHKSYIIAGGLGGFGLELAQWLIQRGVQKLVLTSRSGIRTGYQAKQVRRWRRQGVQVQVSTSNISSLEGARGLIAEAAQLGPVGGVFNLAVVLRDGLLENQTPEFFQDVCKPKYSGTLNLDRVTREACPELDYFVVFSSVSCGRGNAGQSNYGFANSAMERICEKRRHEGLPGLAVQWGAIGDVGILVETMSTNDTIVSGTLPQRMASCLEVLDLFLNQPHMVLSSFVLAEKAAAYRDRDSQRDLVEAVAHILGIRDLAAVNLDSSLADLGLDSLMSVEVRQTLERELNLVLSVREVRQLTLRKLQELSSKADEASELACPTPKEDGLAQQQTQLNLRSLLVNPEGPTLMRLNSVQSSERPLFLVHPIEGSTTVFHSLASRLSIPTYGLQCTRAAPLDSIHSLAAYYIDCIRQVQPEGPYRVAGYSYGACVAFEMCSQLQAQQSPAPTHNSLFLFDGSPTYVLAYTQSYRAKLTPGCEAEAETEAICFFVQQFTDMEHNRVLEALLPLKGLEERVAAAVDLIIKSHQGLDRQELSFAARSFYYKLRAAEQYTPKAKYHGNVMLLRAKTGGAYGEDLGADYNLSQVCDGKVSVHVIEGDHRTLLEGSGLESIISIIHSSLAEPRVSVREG

| IC50 [nM] | SMILES |
| --- | --- |
| 420 | CC(C)C(=O)N[C@H]1CC[C@@H](C(=O)N(C)c2ccc(-c3ccccc3)cc2)C1 |
| > 3000 | CCC(=O)N[C@@H]1CC[C@H](C(=O)N(C)c2ccc(-c3nc4ccccc4o3)cc2)C1 [BI 99990] |
| 2400 | CN(C)CCCCCC(=O)N[C@H]1CC[C@@H](C(=O)N(C)c2ccc(-c3nc4ccccc4n3C)cc2)C1 |
| 280 | CN(C)C(=O)N[C@H]1CC[C@@H](C(=O)N(C)c2ccc(-c3nc4ccccc4o3)cc2)C1 |
| 580 | CN(C)CCCCCC(=O)N[C@H]1CC[C@@H](C(=O)N(C)c2ccc(-c3nc4ccccc4o3)cc2)C1 |
| 700 | CN(C)CCCCCC(=O)N[C@H]1CC[C@@H](C(=O)N(C)c2ccc(-c3nc4ccccc4[nH]3)cc2)C1 |
